Data published in paper PMC9371711 (Proceedings of the National Academy of Sciences of the …, 2022).
pIC50, pKd: −log10 of the molar value.

Key:
[1] = tested on: 8MG, TB26, TB77 GBM cells; assay: Growth of AT2R-expressing GBM cells with AngII and antagonists, low serum; format: cell-based, human; settings: 1% FBS, 6 d; for effect of antagonist on AngII-enhanced growth: antagonist 10 μM + 10 nM AngII
Outline: (§1)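 Cells in 1% FBS received 10 nM AngII, AT1R or AT2R antagonists at 10 μM, each antagonist plus AngII, or both antagonists together. Established lines were read by SRB staining and primary cultures by CCK8, 6 d posttreatment. Values are mean absorbance normalised to untreated control ± SEM. Groups were compared by ANOVA with Tukey's test.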

TB82 = assay: Growth of GBM cells expressing AT1R but not AT2R with AngII, low serum; format: cell-based, human; settings: 10 nM AngII, 1% FBS, 6 d
Outline: as §1

AT2R = settings: cited from earlier work; for pKd: read-out: KD (Dissociation constant) for AT2R
TB77 cells [2] = assay: Muse Annexin V & Dead Cell Assay; format: cell-based, human; settings: 10, 30, 50 μM; 24, 48, 72 h; time and dose dependent
hCMEC/D3 = assay: Endothelial cell tube formation with GBM-conditioned media; format: cell-based, human; settings: 6-h incubation with media of TB77 treated with 30 μM EMA401
Outline: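 Conditioned media came from untreated TB77 cells or TB77 treated with 10 μM AT1R antagonist and 30 μM test compound. hCMEC/D3 endothelial cells were incubated in these media for 6 h. Read-outs were total segment length (pixels) and number of meshes, as mean ± SEM. Groups were compared by ANOVA with Tukey's multiple comparisons.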

GBM96 spheroids = assay: Spheroid invasion in 50% Matrigel; format: cell-based, human; settings: GBM96, dose-dependent, area covered by invading cells
Outline: (§2)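 Primary-cell spheroids were embedded in 50% Matrigel and exposed to test compound. Invasion was followed over time as the area covered by invading cells, by image thresholding. Values are mean area in pixels ± SEM. Groups were compared by ANOVA with Tukey's test.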

GBM31 = assay: Proliferation of GBM31; format: cell-based, human; settings: 1, 10, 30 μM, 1% serum, CCK8 9 d
Outline: (§3)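 Primary GBM explants in 1% serum were exposed to test compound at 1, 10 and 30 μM. Viability was read by CCK8 9 d posttreatment. Values are mean A450 normalised to untreated control ± SEM.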

[3] = In vivo brain biodistribution, LC-MS/MS; parameters: species or system C57BL/6 mice; settings: i.v., 30 min after dosing
TB77 cells [4] = assay: Cell cycle, propidium iodide flow cytometry; format: cell-based, human; settings: 10, 30, 50 μM
TB77 cells [5] = assay: TB77 proliferation, CCK8; format: cell-based, human; settings: 1, 10, 30 μM, 1% serum, CCK8 9 d posttreatment; P = 0.0011
[6] = tested on: TB26, TB43, TB48, GBM59, GBM96 primary GBM cultures; assay: Proliferation of AGTR2-expressing primary GBM cultures, CCK8; format: cell-based, human; settings: GBM59, 1% serum, CCK8 9 d
Outline: as §3

TB77 cells [7] = assay: RNA sequencing, whole-transcriptome analysis; format: cell-based, human; settings: 30 µM, 24 h; for number of differentially expressed genes vs untreated control: P < 0.01; for number of unique differentially expressed genes: not shared with the other antagonist
[8] = tested on: TB48, TB77, GBM96 spheroids; assay: 3D spheroid growth, CCK8; format: cell-based, human; settings: 10, 30, 50 μM, CCK8 9 d posttreatment
Outline: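 TB48, TB77 and GBM96 primary cells grown as 3D spheroids were exposed to test compound at 10, 30 and 50 μM. Growth was read by CCK8 9 d posttreatment. Values are mean A450 normalised to untreated control ± SEM. Groups were compared by ANOVA with Tukey's test.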

[9] = cited from earlier work
[10] = tested on: caspase-3/7 in TB77 cells; assay: Caspase-Glo 3/7 Assay; format: cell-based, human; settings: 30 μM
[11] = tested on: TB43, TB48, GBM59, GBM96 primary GBM cultures; assay: Proliferation of primary GBM cultures with EMA401, A3E, TMZ, CCK8; format: cell-based, human; settings: for sensitivity of GBM96: GBM96 (lacks AGTR1), A3E 10 μM
rat AT1R = settings: read-out: IC50 at rat AT1R; cited from earlier work
TB48 spheroids = assay: Spheroid invasion in 50% Matrigel; format: cell-based, human; settings: TB48, 30 μM
Outline: as §2

GBM59 = assay: TMZ sensitivity of primary GBM cells, SRB; format: cell-based, human; settings: TMZ 2-512 μM, 10% FBS, SRB after 9 days
U87-GFP/luc tumors [12] = assay: Orthotopic; format: in vivo, BALB/c nude mice
Outline: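 2 × 10⁵ U87-GFP/luc cells were implanted into the right cerebral cortex. After 7 d, mice were randomised to test compound or vehicle (PBS, 5% DMSO, 5% solutol), n = 6 each, dosed daily i.p. for 14 d. IVIS bioluminescence was imaged twice weekly and body weight tracked. Tumour sections were scored for H&E tumour area, fluorescent integrin β3 intensity and TUNEL intensity.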

U87-GFP/luc tumors [13] = assay: Subcutaneous U87-GFP/luc xenograft model of GBM; format: in vivo, NSG mice
Outline: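 2 × 10⁶ U87-GFP/luc cells were injected into the flanks of NSG mice. Once tumours were established, mice were randomised to test compound, comparators or vehicle (PBS, 5% DMSO, 5% solutol), n = 7–9 per group, and treated for 21 d. Tumour volume and final tumour weight are reported as mean ± SEM.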

For `CCCCc1nc(Cl)c(CO)n1Cc1ccc(-c2ccccc2-c2nn[nH]n2)cc1` [losartan], the “effect of antagonist on AngII-enhanced growth” value [1] was “no effects were observed”.

For “angiotensin II (DRVYIHPF; Angiotensin-2; UniProt P01019 25-32, looked up) [AngII]”, the “cell growth with exogenous AngII” value ([1]; 10 nM AngII, SRB or CCK8) is listed as “significantly enhanced”, the “cell growth with exogenous AngII” value (TB82) is listed as “minimally increased” and the “selectivity for AT2R over AT1R” value (AT2R) is listed as 10 fold. For the same molecule, the pKd (AT2R) was 8.80.

For `COc1ccc2c(c1OCc1ccccc1)C[C@@H](C(=O)O)N(C(=O)C(c1ccccc1)c1ccccc1)C2` [EMA401], the early apoptotic cells (TB77 cells [2]) was “significant increase in early apoptotic cells”, the “total segment length of endothelial tubes” value (hCMEC/D3) was “significantly reduced” and the spheroid invasiveness (GBM96 spheroids) was “significantly reduced the invasiveness”. The “sensitivity of GBM31 to growth inhibition” value (GBM31) was “insensitive”, the “EMA401 metabolite (peak at 3.7 min, m/z 314) in brain samples” value [3] was “a metabolite was identified” and the cell-cycle parameters (TB77 cells [4]) was “No changes in cell-cycle parameters”. For the same molecule, the “growth inhibition compared with PD123319” value (TB77 cells [5]) was “significantly more potent growth inhibition than PD123319”, the “growth inhibition of TMZ-insensitive GBM59” value [6] was “efficiently inhibited” and the “number of differentially expressed genes vs untreated control” value (TB77 cells [7]) was 5,498 genes. The “down-regulation of FGF18” value (TB77 cells [7]; RNA-seq) was 2.7 fold, the “down-regulation of G6PD” value (TB77 cells [7]; RNA-seq) was 1.26 fold and the “down-regulation of PDK2” value (TB77 cells [7]; RNA-seq) was 1.29 fold. For the same molecule, the “down-regulation of PDK4” value (TB77 cells [7]; RNA-seq) was 1.29 fold, the “down-regulation of PIDD1” value (TB77 cells [7]; RNA-seq) was 1.3 fold and the “down-regulation of TKT” value (TB77 cells [7]; RNA-seq) was 1.33 fold. For the same molecule, the “up-regulation of CASP3” value (TB77 cells [7]; RNA-seq) was 1.43 fold, the “up-regulation of MAP2K3” value (TB77 cells [7]; RNA-seq) was 1.7 fold and the “up-regulation of NFKB2” value (TB77 cells [7]; RNA-seq) was 1.5 fold. For the same molecule, the “up-regulation of RelB” value (TB77 cells [7]; RNA-seq) was 2.4 fold, the “up-regulation of TNFRSF21” value (TB77 cells [7]; RNA-seq) was 1.5 fold and the “number of unique differentially expressed genes” value (TB77 cells [7]) was 4,211 genes. For the same molecule, the spheroid growth sensitivity [8] was “sensitive”, the blood-brain barrier penetration [9] was “inability of EMA401 to penetrate the blood–brain barrier” and the “enhancement of caspase-3/7 activation” value ([10]; 24 h, luminescence, P < 0.0001) was 30%. The caspase-3/7 activation ([10]; 48 h) was “returned to baseline levels”, the “antiproliferative potency compared with TMZ” value ([11]; EMA401 30 μM, TMZ 30 μM, 1% serum, CCK8 9 d) was “greater potency than TMZ” and the “sensitivity of GBM96” value ([11]; EMA401 30 μM) was “especially sensitive”. For the same molecule, the pIC50 (rat AT1R) was 3.39 and the spheroid invasiveness (TB48 spheroids) was “significantly reduced”.

In the case of `Cn1nnc2c(C(N)=O)ncn2c1=O` [TMZ, temozolomide], the “sensitivity of GBM59 to TMZ” value (GBM59) was “insensitive”.

In the case of `Cc1cc(Cn2cnc3c2C[C@@H](C(=O)O)N(C(=O)C(c2ccccc2)c2ccccc2)C3)ccc1N(C)C` [PD123319], the “number of differentially expressed genes vs untreated control” value (TB77 cells [7]) was 2,195 genes, the “number of unique differentially expressed genes” value (TB77 cells [7]) was 908 genes and the “proliferation in the absence of exogenous AngII” value ([1]; 10 μM, significant in 8MG and TB77) was “inhibited the proliferation”. For the same molecule, the “effect of antagonist on AngII-enhanced growth” value [1] was “blocked the enhanced growth”, the pIC50 (rat AT1R) was 3.68 and the pKd (AT2R) was 7.14.

For `COc1ccc2c(c1OCc1ccccc1)C[C@@H](C(=O)OCC(=O)NCCCC[C@H](NC(=O)CNC(=O)[C@H](CCCNC(=N)N)NC(=O)[C@H](CO)NC(=O)CNC(=O)CNC(=O)[C@H](Cc1ccc(O)cc1)NC(=O)[C@H](Cc1ccccc1)NC(=O)[C@H](Cc1ccccc1)NC(=O)[C@@H](NC(=O)COC(=O)[C@@H]1Cc3c(ccc(OC)c3OCc3ccccc3)CN1C(=O)C(c1ccccc1)c1ccccc1)[C@@H](C)O)C(=O)N[C@@H](CCCNC(=N)N)C(=O)N[C@@H](CC(N)=O)C(=O)N[C@@H](CC(N)=O)C(=O)N[C@@H](Cc1ccccc1)C(=O)N[C@@H](CCCCNC(=O)COC(=O)[C@@H]1Cc3c(ccc(OC)c3OCc3ccccc3)CN1C(=O)C(c1ccccc1)c1ccccc1)C(=O)N[C@H](C(=O)N[C@@H](CCC(=O)O)C(=O)N[C@@H](CCC(=O)O)C(=O)N[C@@H](Cc1ccc(O)cc1)C(=O)O)[C@@H](C)O)N(C(=O)C(c1ccccc1)c1ccccc1)C2` [A3E], the “reduction of tumor size vs vehicle control” value (U87-GFP/luc tumors [12]; A3E 25.88 mg/kg i.p. daily for 14 d, bioluminescent imaging (IVIS), n = 6) was 40%, the “integrin β3 staining (angiogenesis) of tumor sections” value (U87-GFP/luc tumors [12]; n = 2, P = 0.17) was “reduction in integrin-β3 staining” and the “apoptosis, TUNEL assay of tumor sections” value (U87-GFP/luc tumors [12]; n = 3, P = 0.056) was “apoptosis was enhanced”. For the same molecule, the “tumor area, H&E staining, vs saline group” value (U87-GFP/luc tumors [12]; n = 5, P = 0.084) was “consistently smaller”, the “toxicity by body weight” value (U87-GFP/luc tumors [12]; subcutaneous or intracranial models, no significant weight loss over the study) was “no detectable toxicity” and the “EMA401 metabolite (peak at 3.7 min, m/z 314) in brain samples” value [3] was “not detected”. The “tumor size, volume and weight vs vehicle- or EMA401-treated groups” value (U87-GFP/luc tumors [13]; A3E 25.88 mg/kg i.p. daily, 21 d, NSG mice) was “significantly smaller size”, the “efficacy compared with TMZ” value (U87-GFP/luc tumors [13]; A3E 25.88 mg/kg, TMZ 30 mg/kg, i.p. daily) was “slightly more effective than TMZ, though this was not significant” and the “antiproliferative effect compared with EMA401” value ([11]; A3E 10 μM vs EMA401 30 μM, 1% serum, CCK8 9 d) was “equivalent inhibition to native EMA401 at a three-fold lower dose”. For the same molecule, the “sensitivity of GBM96” value ([11]; EMA401 30 μM) was “especially sensitive”.
